Test results reported in ChEMBL document CHEMBL1143175, “Inactivation of human neutrophil elastase by 1,2,5-thiadiazolidin-3-one 1,1 dioxide-based sulfonamides” (Bioorg Med Chem, 2008).
Calls of active or inactive are those of the source. The calls are words filed in the database; no cut-off is given here.

What was measured:
[1] = target: T1, Neutrophil elastase (Homo sapiens) (UniProt P08246); experiment: Ratio of Kinact to KI for human neutrophil elastase
T1 sequence (whole entry): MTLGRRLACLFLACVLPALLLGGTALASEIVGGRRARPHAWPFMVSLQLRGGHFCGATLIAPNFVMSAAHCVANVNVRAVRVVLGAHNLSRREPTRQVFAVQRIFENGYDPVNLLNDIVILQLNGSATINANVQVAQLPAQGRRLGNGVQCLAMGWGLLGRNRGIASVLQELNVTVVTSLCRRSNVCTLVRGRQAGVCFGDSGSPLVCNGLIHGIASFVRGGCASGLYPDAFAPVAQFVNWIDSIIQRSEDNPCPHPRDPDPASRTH
Procedure, shortened: (§1)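 Human neutrophil elastase, progress curve method: 10 nM enzyme added to inhibitor plus 105 µM MeOSuc-Ala-Ala-Pro-Val p-nitroanilide in 0.1 M HEPES/0.5 M NaCl, pH 7.25, 2.5% DMSO. Absorbance followed at 410 nm for 10 min and fitted to the progress curve equation. Apparent second-order constants kinact/KI determined in duplicate.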

[2] = target: T2, Myeloblastin (Homo sapiens) (UniProt P24158); experiment: Ratio of Kinact to KI for human PR3
T2 sequence (whole entry): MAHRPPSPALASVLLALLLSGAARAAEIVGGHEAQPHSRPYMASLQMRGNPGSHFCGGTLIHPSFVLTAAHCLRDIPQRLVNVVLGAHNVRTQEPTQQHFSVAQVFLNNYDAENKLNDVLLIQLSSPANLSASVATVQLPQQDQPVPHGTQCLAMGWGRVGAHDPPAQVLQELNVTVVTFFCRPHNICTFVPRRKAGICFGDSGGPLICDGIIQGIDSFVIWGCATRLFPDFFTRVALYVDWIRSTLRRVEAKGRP
Procedure, shortened: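 Human proteinase 3 (34.5 nM final) with inhibitor (8.6 µM final) and Boc-Ala-Ala-NVa-SBzl plus 5,5′-dithio-bis(2-nitrobenzoic acid) in 0.1 M HEPES/0.5 M NaCl, pH 7.25. Absorbance change monitored at 410 nm for 2 min; inhibitor:enzyme ratio 250.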

[3] = target: T3, Cathepsin G (Homo sapiens) (UniProt P08311); experiment: Ratio of Kinact to KI for human cathepsin G
T3 sequence (whole entry): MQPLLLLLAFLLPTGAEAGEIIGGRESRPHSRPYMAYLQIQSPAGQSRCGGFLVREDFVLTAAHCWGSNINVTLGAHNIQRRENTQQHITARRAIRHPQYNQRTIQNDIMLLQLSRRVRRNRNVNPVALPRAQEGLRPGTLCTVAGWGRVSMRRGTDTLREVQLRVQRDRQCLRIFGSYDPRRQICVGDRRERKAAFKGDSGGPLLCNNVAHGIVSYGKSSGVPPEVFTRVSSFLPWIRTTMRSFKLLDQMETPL
Procedure, shortened: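 Neutrophil cathepsin G incubated with inhibitor at an [I]/[E] ratio of 250 for 30 min. Substrate N-succinyl-Ala-Ala-Pro-Phe p-nitroanilide (85 mM stock in DMSO) then added, and absorbance monitored at 410 nm for 10 min.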

[4] = organism: Bos taurus; experiment: Inhibition of bovine trypsin; conditions: TDE = time-dependent effect
Procedure, shortened: (§2)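 Incubation method: bovine trypsin (5 µM final) incubated with excess inhibitor (0.125 mM final) in 0.025 M phosphate/0.1 M NaCl, pH 7.51, 1% DMSO, in a constant temperature bath. Aliquots taken over time, residual activity read with N-p-tosyl-Gly-Pro-Lys p-nitroanilide at 410 nm for 60 s. kobs from ln(v/v0) versus time, mean of two determinations, reported as kobs/[I].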

[5] = target: T1, Neutrophil elastase (Homo sapiens); experiment: Inhibition of human neutrophil elastase; conditions: TDE = time-dependent effect; procedure, shortened: as §1
[6] = organism: Bos taurus; experiment: Ratio of Kobs to [I] for bovine trypsin; procedure, shortened: as §2

| SMILES | Ratio [1] [M⁻¹ s⁻¹] | Activity [2] | Activity [3] | Activity [4] | Activity [5] | Ratio [6] |
| --- | --- | --- | --- | --- | --- | --- |
| CCCC1C(=O)N(CS(=O)(=O)N[C@H](Cc2ccccc2)C(=O)OC)S(=O)(=O)N1C (some centres undefined) | 9760 | inactive | inactive | tde | tde |  |
| CCCC1C(=O)N(CS(=O)(=O)N[C@@H](CCCCNC(=O)OCc2ccccc2)C(=O)OC)S(=O)(=O)N1C (some centres undefined) | 6900 | inactive | inactive | tde | tde |  |
| CCCC1C(=O)N(CS(=O)(=O)N[C@@H](CCCCN)C(=O)OC)S(=O)(=O)N1C (some centres undefined) | 12900 | inactive | inactive | tde | tde |  |
| CCCC1C(=O)N(CS(=O)(=O)N[C@@H](COCc2ccccc2)C(=O)OC)S(=O)(=O)N1C (some centres undefined) | 16900 | inactive | inactive | tde | tde | 60 |
| CCCC1C(=O)N(CS(=O)(=O)N[C@@H](CO)C(=O)OC)S(=O)(=O)N1C (some centres undefined) | 1100 | inactive | inactive | tde | tde | 12 |
| CCCC1C(=O)N(CS(=O)(=O)N[C@@H](C)C(=O)OC)S(=O)(=O)N1C (some centres undefined) | 1050 | inactive | inactive | tde | tde |  |
| CCCC1C(=O)N(CS(=O)(=O)N[C@@H](CCC)C(=O)OC)S(=O)(=O)N1C (some centres undefined) | 34600 | inactive | inactive | tde | tde | 19 |
| CCCC1C(=O)N(CS(=O)(=O)N[C@@H](Cc2ccccc2)C(=O)OC)S(=O)(=O)N1C (some centres undefined) | 41800 | inactive | inactive | tde | tde | 50 |
